Test results taken from ChEMBL document CHEMBL1138278, “Aromatic amide derivatives of 5,6-dimethoxy-2,3-dihydro-1H-inden(-1-yl)acetic acid as anti-inflammatory agents free of ulcerogenic liability” (Bioorg Med Chem Lett, 2007).

Key:
[1] = test system: Rattus norvegicus; experiment: Antipyretic activity against LPS-induced pyresis in Wistar rat assessed as change in rectal temperature at 100 mg/kg, po after 5 hrs; assay type: functional
In short: (§1)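 Male Wistar rats (170 ± 20 g) dosed orally: test agents at 100 mg/kg, indomethacin and aspirin at 10 mg/kg and 100 mg/kg. Half an hour later, LPS in apyrogenic saline given at 100 µg/kg i.p. Rectal temperature taken by telethermometer probe immediately before LPS and hourly from 1 to 7 h after. Change in temperature reported; means ± SEM, n = 6.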

[2] = test system: Rattus norvegicus; experiment: Antiinflammatory activity in Wistar rat assessed as inhibition of carrageenan-induced paw edema at 100 mg/kg, after 1 hr; assay type: functional
In short: (§2)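 Male Wistar rats (170 ± 20 g) dosed orally: test agents at 100 mg/kg, reference at 10 mg/kg. One hour later, 0.1 ml of 1% carrageenan injected subplantar into the right hind paw.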

[3] = test system: Rattus norvegicus; experiment: Antipyretic activity against LPS-induced pyresis in Wistar rat assessed as change in rectal temperature at 100 mg/kg, po after 7 hrs; assay type: functional; in short: as §1
[4] = test system: Rattus norvegicus; experiment: Antiinflammatory activity in Wistar rat assessed as inhibition of carrageenan-induced paw edema at 100 mg/kg, after 6 hrs; assay type: functional; in short: as §2
[5] = test system: Rattus norvegicus; experiment: Antipyretic activity against LPS-induced pyresis in Wistar rat assessed as change in rectal temperature at 100 mg/kg, po after 2 hrs; assay type: functional; in short: as §1
[6] = test system: Rattus norvegicus; experiment: Antipyretic activity against LPS-induced pyresis in Wistar rat assessed as change in rectal temperature at 100 mg/kg, po after 3 hrs; assay type: functional; in short: as §1
[7] = test system: Rattus norvegicus; experiment: Antiinflammatory activity in Wistar rat assessed as inhibition of carrageenan-induced paw edema at 100 mg/kg, after 24 hrs; assay type: functional; in short: as §2
[8] = test system: Rattus norvegicus; experiment: Antipyretic activity against LPS-induced pyresis in Wistar rat assessed as change in rectal temperature at 100 mg/kg, po after 1 hr; assay type: functional; in short: as §1
[9] = test system: Mus musculus; experiment: Analgesic activity in Swiss Albino mouse assessed as number of acetic acid-induced writhing at 100 mg/kg, po after 1 hr relative to control; assay type: functional
In short: (§3)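 Mice dosed orally; one hour later injected i.p. with 1% v/v acetic acid at 0.1 ml/10 g. Writhings counted over 15 min, starting five minutes after injection. Means ± SEM, n = 6; p < 0.05 versus control group.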

[10] = test system: Rattus norvegicus; experiment: Antiinflammatory activity in Wistar rat assessed as inhibition of carrageenan-induced paw edema at 100 mg/kg, after 3 hrs; assay type: functional; in short: as §2
[11] = test system: Rattus norvegicus; experiment: Antipyretic activity against LPS-induced pyresis in Wistar rat assessed as change in rectal temperature at 100 mg/kg, po after 4 hrs; assay type: functional; in short: as §1
[12] = test system: Mus musculus; experiment: Analgesic activity in Swiss Albino mouse assessed as inhibition of acetic acid-induced writhing responses at 100 mg/kg, po after 1 hr; assay type: functional; in short: as §3
[13] = test system: Rattus norvegicus; experiment: Antipyretic activity against LPS-induced pyresis in Wistar rat assessed as change in rectal temperature at 100 mg/kg, po after 6 hrs; assay type: functional; in short: as §1
[14] = test system: Rattus norvegicus; experiment: Antiinflammatory activity in Wistar rat assessed as inhibition of carrageenan-induced paw edema at 100 mg/kg, after 4 hrs; assay type: functional; in short: as §2
[15] = test system: Rattus norvegicus; experiment: Antiinflammatory activity in Wistar rat assessed as inhibition of carrageenan-induced paw edema at 100 mg/kg, after 2 hrs; assay type: functional; in short: as §2
[16] = test system: Rattus norvegicus; experiment: Antiarthritic activity against adjuvant-induced arthritis in Wistar rat assessed as weight change at 100 mg/kg, po; assay type: functional
In short: (§4)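 Male Wistar rats (160 ± 10 g) dosed orally once daily for 14 days, from the day before injecting 0.1 ml Freund's complete adjuvant into the subplantar surface of the right hind paw. Paw swelling, including the uninjected left paw, and body weight recorded. Means ± SEM, n = 6; p < 0.05 versus control.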

[17] = test system: Rattus norvegicus; experiment: Antiarthritic activity against adjuvant-induced arthritis in Wistar rat assessed as inhibition of paw edema at 100 mg/kg, po on day 3; assay type: functional; conditions: 72 h; in short: as §4
[18] = test system: Rattus norvegicus; experiment: Antiarthritic activity against adjuvant-induced arthritis in Wistar rat assessed as inhibition of paw edema at 100 mg/kg, po on day 13; assay type: functional; conditions: 312 h; in short: as §4
[19] = test system: Rattus norvegicus; experiment: Antiarthritic activity against adjuvant-induced arthritis in Wistar rat assessed as inhibition of paw edema at 100 mg/kg, po on day 8; assay type: functional; conditions: 192 h; in short: as §4
[20] = test system: Rattus norvegicus; experiment: Toxicity in 24 hrs fasted Wistar rat assessed as ulcer index at 100 mg/kg, po after 6 hrs; assay type: organism-based; design: dose 100 mg/kg, route oral; conditions: in vivo
In short: (§5)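 Male Wistar rats (175 ± 25 g) fasted 24 h and dosed orally. Acute arm: test agents at 100 mg/kg, indomethacin at 30 mg/kg; rats killed after 6 h, stomachs opened along the greater curvature and scored for ulcers. Chronic arm: 14-day dosing, stomachs examined post mortem at the end of the arthritis study. Ulcer index means ± SEM, n = 4.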

[21] = test system: Rattus norvegicus; experiment: Toxicity in 24 hrs fasted Wistar rat assessed as ulcer index at 100 mg/kg, po after 14 days; assay type: organism-based; design: dose 100 mg/kg, route oral; conditions: in vivo, 336 h; in short: as §5
[22] = test system: Rattus norvegicus; experiment: Antipyretic activity against LPS-induced pyresis in Wistar rat assessed as change in rectal temperature at 10 mg/kg, po after 4 hrs; assay type: functional; in short: as §1
[23] = test system: Rattus norvegicus; experiment: Antipyretic activity against LPS-induced pyresis in Wistar rat assessed as change in rectal temperature at 100 mg/kg, po after 6 hrs
[24] = test system: Rattus norvegicus; experiment: Antipyretic activity against LPS-induced pyresis in Wistar rat assessed as change in rectal temperature at 10 mg/kg, po after 1 hr; assay type: functional; in short: as §1
[25] = test system: Rattus norvegicus; experiment: Antipyretic activity against LPS-induced pyresis in Wistar rat assessed as change in rectal temperature at 10 mg/kg, po after 5 hrs; assay type: functional; in short: as §1
[26] = test system: Rattus norvegicus; experiment: Antipyretic activity against LPS-induced pyresis in Wistar rat assessed as change in rectal temperature at 100 mg/kg, po after 7 hrs
[27] = test system: Rattus norvegicus; experiment: Antipyretic activity against LPS-induced pyresis in Wistar rat assessed as change in rectal temperature at 100 mg/kg, po after 2 hrs
[28] = test system: Mus musculus; experiment: Analgesic activity in Swiss Albino mouse assessed as inhibition of acetic acid-induced writhing responses at 10 mg/kg, po after 1 hr; assay type: functional; in short: as §3
[29] = test system: Mus musculus; experiment: Analgesic activity in Swiss Albino mouse assessed as number of acetic acid-induced writhing at 100 mg/kg, po after 1 hr relative to control
[30] = test system: Rattus norvegicus; experiment: Antipyretic activity against LPS-induced pyresis in Wistar rat assessed as change in rectal temperature at 10 mg/kg, po after 3 hrs; assay type: functional; in short: as §1

Compound | inhibition in vivo at 100 mg/kg [2] [%] | inhibition in vivo at 100 mg/kg [4] [%] | inhibition in vivo at 100 mg/kg [7] [%] | Activity [9] | inhibition in vivo at 100 mg/kg [10] [%] | inhibition in vivo at 100 mg/kg [12] [%] | inhibition in vivo at 100 mg/kg [14] [%] | inhibition in vivo at 100 mg/kg [15] [%] | other results
COc1ccc(NC(=O)CC2CCc3cc(OC)c(OC)cc32)cc1 (stereo not given) | 34.4 | 29.6 | 40 | 14.33 | 26.1 | 58.7 | 27.3 | 18 | Activity [1]: 0.14 °C; Activity [3]: 0.43 °C; Activity [5]: -1.84 °C; Activity [6]: -0.66 °C; Activity [8]: -0.12 °C; Activity [11]: -0.15 °C; Activity [13]: 0.26 °C
COc1cc2c(cc1OC)C(CC(=O)Nc1ccccc1C)CC2 (stereo not given) | 21.9 | 25.9 | 23.3 | 24.3 | 26.1 | 30 | 25 | 18 | 
COc1cc2c(cc1OC)C(CC(=O)Nc1ccccn1)CC2 (stereo not given) | 25 | 29.6 | 33.3 | 18 | 30.4 | 48 | 29.7 | 32 | 
COc1ccccc1NC(=O)CC1CCc2cc(OC)c(OC)cc21 (stereo not given) | 28.1 | 24.1 | 30 | 26.17 | 21.7 | 24.5 | 23.4 | 16 | 
COc1cc2c(cc1OC)C(CC(=O)Nc1ccncc1)CC2 (stereo not given) | 42.2 | 46.3 | 46.7 | 13.83 | 42 | 60.1 | 45.3 | 44 | Activity [1]: 0.35 °C; Activity [3]: 0.42 °C; Activity [5]: -2.23 °C; Activity [16]: 4.25 g; Activity [6]: -0.87 °C; Activity [8]: -0.11 °C; Activity [11]: 0.13 °C; inhibition in vivo at 100 mg/kg [17]: 17%; inhibition in vivo at 100 mg/kg [18]: 19.7%; Activity [13]: 0.74 °C; inhibition in vivo at 100 mg/kg [19]: 11.1%
COc1cc2c(cc1OC)C(CC(=O)Nc1ccc(Br)cc1)CC2 (stereo not given) | 50 | 46.3 | 66.7 | 21.67 | 43.5 | 37.5 | 40.6 | 40 | 
COc1cc2c(cc1OC)C(CC(=O)Nc1ccc(NC(C)=O)cc1)CC2 (stereo not given) | 25 | 24.1 | 33.3 | 24 | 23.2 | 30.8 | 22.7 | 18 | 
COc1cc2c(cc1OC)C(CC(=O)Nc1ccc(C)cc1)CC2 (stereo not given) | 34.4 | 37 | 30 | 20.33 | 34.8 | 41.4 | 32.8 | 26 | UI [20]: 0
COc1cc2c(cc1OC)C(CC(=O)Nc1ccccc1)CC2 (stereo not given) | 31.2 | 38.9 | 30 | 19.83 | 36.2 | 42.8 | 37.5 | 32 | 
COc1cc2c(cc1OC)C(CC(=O)Nc1ccc([N+](=O)[O-])cc1)CC2 (stereo not given) | 37.5 | 37 | 43.3 | 15.33 | 37.7 | 55.8 | 37.5 | 36 | Activity [16]: 4.01 g; inhibition in vivo at 100 mg/kg [17]: 27.2%; inhibition in vivo at 100 mg/kg [18]: 10.8%; UI [20]: 0; inhibition in vivo at 100 mg/kg [19]: 17.7%
COc1cc2c(cc1OC)C(CC(=O)Nc1cccnc1)CC2 (stereo not given) | 25 | 35.2 | 36.7 | 10.17 | 33.3 | 70.7 | 34.4 | 30 | 
COc1cc2c(cc1OC)C(CC(=O)Nc1cccc(Cl)c1)CC2 (stereo not given) | 31.2 | 38.9 | 63.3 | 16.83 | 24.6 | 51.5 | 25.8 | 28 | Activity [1]: 0.23 °C; Activity [3]: 0.42 °C; Activity [5]: -1.62 °C; Activity [16]: 7.21 g; Activity [6]: -0.24 °C; Activity [8]: -0.35 °C; UI [21]: 0; Activity [11]: 0.05 °C; inhibition in vivo at 100 mg/kg [17]: 37.5%; inhibition in vivo at 100 mg/kg [18]: 35.7%; Activity [13]: 0.44 °C; UI [20]: 0; inhibition in vivo at 100 mg/kg [19]: 25.8%
COc1cc2c(cc1OC)C(CC(=O)Nc1cccc(C)c1)CC2 (stereo not given) | 37.5 | 38 | 41.7 | 15.83 | 37.7 | 54.3 | 40.6 | 29 | Activity [1]: 0.46 °C; Activity [3]: 0.82 °C; Activity [5]: -1.34 °C; Activity [16]: 4.56 g; Activity [6]: -0.51 °C; Activity [8]: -0.19 °C; UI [21]: 0; Activity [11]: 0.22 °C; inhibition in vivo at 100 mg/kg [17]: 16.5%; inhibition in vivo at 100 mg/kg [18]: 20.7%; Activity [13]: 0.71 °C; inhibition in vivo at 100 mg/kg [19]: 19.2%
CC(=O)Oc1ccccc1C(=O)O [ASPIRIN] |  |  |  |  |  |  |  |  | Activity [22]: 0.11 °C; Activity [23]: 0.25 °C; Activity [24]: -0.43 °C; Activity [25]: 0.2 °C; Activity [26]: 0.31 °C; Activity [27]: -1.45 °C; inhibition in vivo at 10 mg/kg [28]: 61.5%; Activity [29]: 13.33; Activity [30]: -0.51 °C
COc1cc2c(cc1OC)C(CC(=O)O)CC2 (stereo not given) | 18.8 | 20.4 | 26.7 | 19.41 | 27.5 | 44 | 23.9 | 24 | 
